Test results as given in ChEMBL document CHEMBL1149630, “Damipipecolin and damituricin, novel bioactive bromopyrrole alkaloids from the Mediterranean sponge Axinella damicornis” (2007).
The source made the active and inactive calls. The rule behind the calls is not given here.

Experiments:
Neuron [1] = assay: Effect on L-glutamic acid/CaCl2 induced increase in intracellular calcium level in rat neuronal cells pretreated for 5 mins at 10 ug/ml after 20 mins in relative to control; format: functional
Outline: (§1)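 Rat cortical neurons were loaded with 4 μM fura-2-AM, then preincubated 5 min with 0.1, 1 or 10 µg/ml compound in Ca/Mg-free Locke's, pH 7.4. 200 µM L-glutamic acid plus 2.5 mM CaCl2 was added at 10 min. The 340/380 nm ratio increase was recorded over 20 min and expressed as % of vehicle control.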

Neuron [2] = assay: Effect on NMDA/CaCl2 induced increase in intracellular calcium level in rat neuronal cells pretreated for 5 mins at 10 ug/ml after 20 mins in relative to control; format: functional
Outline: (§2)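 Rat cortical neurons were fura-2-loaded (4 μM, 1 h, 37 °C) and preincubated 5 min with 0.1, 1 or 10 µg/ml compound in Ca/Mg-free Locke's, pH 7.4. They were stimulated at 10 min with 200 µM NMDA plus 2.5 mM CaCl2. The fura-2 340/380 ratio change was followed for 20 min and set relative to the vehicle control (100%).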

[3] = Effect on 5-HT/CaCl2 induced increase in intracellular calcium level in rat primary neuronal cells pretreated for 5 mins at 0.03 ug/ml after 20 mins in relative to control; format: functional, Primary neuron
Outline: (§3)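 Rat cortical neurons from E17–18 Wistar embryos were grown serum-free on poly-L-lysine glass. They were loaded with 4 μM fura-2-AM for 1 h at 37 °C. Cells were preincubated 5 min with compound (0.01–10 µg/ml) in Ca/Mg-free Locke's, pH 7.4. 200 µM 5-HT plus 2.5 mM CaCl2 was added at 10 min. The 340/380 ratio increase was imaged over 20 min as % of DMSO/water control, ±SD of 3–5 experiments, ~90 cells each.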

Primary neuron [4] = assay: Effect on 5-HT/CaCl2 induced increase in intracellular calcium level in rat primary neuronal cells pretreated for 5 mins at 0.01 ug/ml after 20 mins in relative to control; format: functional, cell-based; outline: as §3
Neuron [5] = assay: Effect on L-glutamic acid/CaCl2 induced increase in intracellular calcium level in rat neuronal cells pretreated for 5 mins at 0.1 ug/ml after 20 mins in relative to control; format: functional; outline: as §1
Primary neuron [6] = assay: Effect on 5-HT/CaCl2 induced increase in intracellular calcium level in rat primary neuronal cells pretreated for 5 mins at 0.1 ug/ml after 10 mins; format: functional, cell-based
[7] = Effect on 5-HT/CaCl2 induced increase in intracellular calcium level in rat primary neuronal cells pretreated for 5 mins at 0.3 ug/ml after 20 mins in relative to control; format: functional, Primary neuron; outline: as §3
HeLa = assay: Cytotoxicity against HeLa cells at 10 ug/ml after 72 hrs by MTT assay; format: functional, cell-based; details: Homo sapiens
Outline: (§4)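 Cells exposed 72 h to a range of concentrations; viability by MTT colorimetric read at 595 nm after overnight incubation at 37 °C. PC12 grown in DMEM/10% FCS/5% horse serum; HeLa and L5178y in RPMI 1640/10% FCS; all at 37 °C, 5% CO2.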

Primary neuron [8] = assay: Effect on 5-HT/CaCl2 induced increase in intracellular calcium level in rat primary neuronal cells pretreated for 5 mins at 10 ug/ml after 20 mins in relative to control; format: functional, cell-based; outline: as §3
L5178Y = assay: Cytotoxicity against L5178y cells at 10 ug/ml after 72 hrs by MTT assay; format: functional, cell-based; outline: as §4
Neuron [9] = assay: Effect on L-glutamic acid/CaCl2 induced increase in intracellular calcium level in rat neuronal cells pretreated for 5 mins at 1 ug/ml after 20 mins in relative to control; format: functional; outline: as §1
Primary neuron [10] = assay: Effect on 5-HT/CaCl2 induced increase in intracellular calcium level in rat primary neuronal cells pretreated for 5 mins at 3 ug/ml after 20 mins in relative to control; format: functional, cell-based; outline: as §3
[11] = Effect on 5-HT/CaCl2 induced increase in intracellular calcium level in rat primary neuronal cells pretreated for 5 mins at 0.1 ug/ml after 20 mins in relative to control; format: functional, Primary neuron; outline: as §3
PC-12 [12] = assay: Cytotoxicity against PC12 cells at 10 ug/ml after 72 hrs by MTT assay; format: functional, cell-based; outline: as §4
Suberites domuncula [13] = assay: Effect on 5-HT/CaCl2 induced increase in intracellular calcium level in Suberites domunculas sponge cell pretreated for 5 mins at 1 ug/ml in relative to control
Suberites domuncula [14] = assay: Effect on 5-HT/CaCl2 induced increase in intracellular calcium level in Suberites domunculas sponge cell pretreated for 5 mins at 0.1 ug/ml in relative to control
Neuron [15] = assay: Effect on NMDA/CaCl2 induced increase in intracellular calcium level in rat neuronal cells pretreated for 5 mins at 0.1 ug/ml after 20 mins in relative to control; format: functional; outline: as §2
[16] = Effect on 5-HT/CaCl2 induced increase in intracellular calcium level in rat primary neuronal cells pretreated for 5 mins at 1 ug/ml after 20 mins in relative to control; format: functional, Primary neuron; outline: as §3
Neuron [17] = assay: Effect on NMDA/CaCl2 induced increase in intracellular calcium level in rat neuronal cells pretreated for 5 mins at 1 ug/ml after 20 mins in relative to control; format: functional; outline: as §2
PC-12 [18] = assay: Effect on 5-HT/CaCl2 induced increase in intracellular calcium level in PC12 cells pretreated for 5 mins at 1 ug/ml after 20 mins in relative to control; format: functional
Outline: (§5)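 Cells on poly-L-lysine coverglass, loaded with 10 μM fura-2-AM (1 h, 37 °C), washed, held 1 h. In Ca2+/Mg2+-free Locke's solution pH 7.4, 1 μg/ml compound added for 5 min, then 200 μM 5-HT plus 2.5 mM CaCl2 at 10 min. 340/380 nm ratio recorded ≥20 min; rise vs 0.1% DMSO or water control set to 100%; three independent experiments, mean ± SD.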

HEK293 = assay: Effect on 5-HT/CaCl2 induced increase in intracellular calcium level in HEK cells pretreated for 5 mins at 1 ug/ml after 20 mins in relative to control; format: functional, cell-based; details: Homo sapiens; outline: as §5

O=C(O[C@@H]1CCN[C@@H](C(=O)O)C1)c1cc(Br)c[nH]1 [DAMIPIPECOLIN]
Activity (Neuron [1]): 96.6% | Activity (Neuron [2]): 105.9% | Activity [3]: 71.6% | Activity (Primary neuron [4]): inactive | Activity (Neuron [5]): 83.3% | Activity (Primary neuron [6]): Active | Activity [7]: 29.7% | Activity (HeLa): Not toxic | Activity (Primary neuron [8]): inactive | Activity (L5178Y): Not toxic | Activity (Neuron [9]): 90.5% | Activity (Primary neuron [10]): inactive | Activity [11]: 11.2% | Activity (PC-12 [12]): Not toxic | Activity (Suberites domuncula [13]): inactive | Activity (Suberites domuncula [14]): inactive | Activity (Neuron [15]): 114.1% | Activity [16]: 38% | Activity (Neuron [17]): 70.4%

C[N+]1(C)C[C@H](OC(=O)c2cc(Br)c[nH]2)C[C@@H]1C(=O)[O-] [DAMITURICIN]
Activity (PC-12 [18]): 43.8% | Activity (HeLa): Not toxic | Activity (L5178Y): Not toxic | Activity (PC-12 [12]): Not toxic | Activity (HEK293): inactive
